Results on two compounds are retold here after ChEMBL document CHEMBL5042469, “Unique Molecular Interaction with the Histone Deacetylase 6 Catalytic Tunnel: Crystallographic and Biological Characterization of a Model Chemotype” (J Med Chem, 2021).

The structures appear in SMILES notation. pIC50, pKi: −log10 of the molar value.

The target in data set [1] is T1, Protein deacetylase HDAC6 (Homo sapiens, UniProt Q9UBN7).
T1 sequence (Q9UBN7 whole entry): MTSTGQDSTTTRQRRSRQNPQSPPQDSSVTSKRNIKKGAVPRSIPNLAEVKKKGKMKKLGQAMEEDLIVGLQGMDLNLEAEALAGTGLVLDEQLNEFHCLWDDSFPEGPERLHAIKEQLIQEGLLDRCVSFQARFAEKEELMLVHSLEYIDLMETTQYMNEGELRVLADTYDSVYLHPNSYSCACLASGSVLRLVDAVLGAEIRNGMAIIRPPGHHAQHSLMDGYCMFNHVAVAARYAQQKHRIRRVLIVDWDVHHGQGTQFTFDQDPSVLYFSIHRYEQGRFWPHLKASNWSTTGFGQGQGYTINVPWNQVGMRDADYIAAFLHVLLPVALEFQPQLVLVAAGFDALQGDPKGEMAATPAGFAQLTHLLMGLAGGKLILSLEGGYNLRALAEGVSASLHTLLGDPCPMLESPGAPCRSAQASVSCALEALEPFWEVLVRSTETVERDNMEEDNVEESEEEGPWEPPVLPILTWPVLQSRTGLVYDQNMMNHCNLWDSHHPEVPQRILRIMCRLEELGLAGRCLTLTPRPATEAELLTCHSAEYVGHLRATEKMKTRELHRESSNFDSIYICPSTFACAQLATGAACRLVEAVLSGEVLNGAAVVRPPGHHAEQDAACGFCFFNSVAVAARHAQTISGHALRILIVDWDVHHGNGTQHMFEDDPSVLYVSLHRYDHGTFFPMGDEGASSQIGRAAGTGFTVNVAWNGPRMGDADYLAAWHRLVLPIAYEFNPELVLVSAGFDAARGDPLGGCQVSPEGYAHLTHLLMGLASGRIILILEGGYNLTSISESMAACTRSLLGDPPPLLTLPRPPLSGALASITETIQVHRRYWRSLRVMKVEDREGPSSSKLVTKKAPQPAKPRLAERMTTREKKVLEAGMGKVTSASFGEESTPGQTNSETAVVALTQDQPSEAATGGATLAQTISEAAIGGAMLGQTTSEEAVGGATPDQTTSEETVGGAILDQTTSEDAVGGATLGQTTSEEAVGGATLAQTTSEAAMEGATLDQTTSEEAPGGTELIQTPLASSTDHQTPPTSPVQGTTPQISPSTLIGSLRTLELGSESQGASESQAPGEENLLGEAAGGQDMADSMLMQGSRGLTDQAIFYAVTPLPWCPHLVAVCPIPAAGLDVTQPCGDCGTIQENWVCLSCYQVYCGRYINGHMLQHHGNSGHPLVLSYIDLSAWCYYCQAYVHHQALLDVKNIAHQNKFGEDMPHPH
Nature of the data set: Binding affinity to human HDAC6 by jump dilution assay.

The target in the next data set is Histone deacetylase 9 (Homo sapiens, UniProt Q9UKV0). Nature of the data set: Inhibition of full length human HDAC9 using FAM-labeled acetylated peptide as substrate by electrophoretic mobility shift assay. A digest of the protocol:
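Full-length human HDAC isoform enzymatic assay by electrophoretic mobility shift, using a FAM-labelled acetylated peptide substrate. […] Values are the mean of duplicate experiments with 95% confidence intervals.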
Background: In EMSA bound probe runs differently from free probe, usually more slowly.

Data set [2] concerns MV4-11. Nature of the data set: Induction of apoptosis in human MV4-11 cells assessed as viable cells at 0.25 uM incubated for 15 mins by Annexin-V/FITC staining based FACS analysis (reference value: 35.53%). It counts as functional. The note with it: MV4-11, 0.25 h, read-out: Activity. A digest of the protocol: (§1)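 MV4-11 cells were dosed, then washed twice in cold PBS and resuspended in binding buffer at 1×10^6 cells/mL. Cells were stained with FITC-annexin V and propidium iodide for 15 min in the dark, diluted with binding buffer and analysed by flow cytometry within 1 h. Quadrants: LL viable, LR early apoptotic, UR late apoptotic. Duplicate experiments averaged; DMSO control.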
Background: In flow cytometry, cells or beads pass a laser one at a time.

Data set [3] relates to MV4-11. Kind of data set: Induction of apoptosis in human MV4-11 cells assessed as viable cells at 0.50 uM incubated for 15 mins by Annexin-V/FITC staining based FACS analysis (reference value: 35.53%). It counts as functional. The following applies: MV4-11, 0.25 h, read-out: Activity. A digest of the protocol: as §1
Data set [4] relates to MV4-11. Kind of data set: Induction of apoptosis in human MV4-11 cells assessed as early apoptotic cells at 0.25 uM incubated for 15 mins by Annexin-V/FITC staining based FACS analysis (reference value: 0.70%). It counts as functional. In short, it runs like this:
as §1

Data set [5] deals with MV4-11. Kind of data set: Induction of apoptosis in human MV4-11 cells assessed as early apoptotic cells at 0.50 uM incubated for 15 mins by Annexin-V/FITC staining based FACS analysis (reference value: 0.70%). It counts as functional. The following applies: dose 0.5 µM, 0.25 h. A digest of the protocol:
as §1

For data set [6], the system named is MV4-11. Nature of the data set: Induction of apoptosis in human MV4-11 cells assessed as late apoptotic cells at 0.25 uM incubated for 15 mins by Annexin-V/FITC staining based FACS analysis (reference value: 4.17%). The class given is functional. A digest of the protocol: as §1
The subject of data set [7] is MV4-11. Kind of data set: Induction of apoptosis in human MV4-11 cells assessed as late apoptotic cells at 0.50 uM incubated for 15 mins by Annexin-V/FITC staining based FACS analysis (reference value: 4.17%). It counts as functional. The following applies: dose 0.5 µM, 0.25 h. A digest of the protocol: as §1
In data set [8] the test system is MV4-11. Nature of the data set: Induction of apoptosis in human MV4-11 cells assessed as late apoptotic cells at 4 uM incubated for 15 mins by Annexin-V/FITC staining based FACS analysis (reference value: 4.17%). The following applies: 0.25 h. The class given is functional. A digest of the protocol: as §1
A short description of data set [9]: Stability in human whole blood assessed as compound remaining measured after 15 mins. The class given is ADME, tissue-based. The note with it: read-out: Stability.
The nature of data set [10]: Half life in human whole blood incubated for 1 hr. The class given is ADME, tissue-based. A digest of the protocol:
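Compound was incubated in mouse plasma or in pooled human whole blood. […] Triplicate studies, averaged.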

A short description of data set [11]: Half life in Balb/c mouse at 50 mg/kg, ip by LC-MS/MS analysis. The following applies: in vivo. It counts as ADME, organism-based. A digest of the protocol:
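Male BALB/c mice received a single intraperitoneal dose from a 50 mg/mL solution in 5% DMSO, 30% PEG400, 1% Tween80 and 64% saline. Blood was collected at several time points and the compound quantified by triple-quadrupole LC-MS/MS.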

Data set [12] concerns MV4-11. Nature of the data set: Induction of apoptosis in human MV4-11 cells assessed as early apoptotic cells at 4 uM incubated for 15 mins by Annexin-V/FITC staining based FACS analysis (reference value: 7.28%). The class given is functional. The following applies: 0.25 h. In short, it runs like this: as §1
The subject of data set [13] is MV4-11. Kind of data set: Induction of apoptosis in human MV4-11 cells assessed as late apoptotic cells at 2 uM incubated for 15 mins by Annexin-V/FITC staining based FACS analysis (reference value: 4.36%). The note with it: 0.25 h. It counts as functional. In short, it runs like this:
as §1

Histone deacetylase 9, sequence (Q9UKV0 whole entry, canonical isoform): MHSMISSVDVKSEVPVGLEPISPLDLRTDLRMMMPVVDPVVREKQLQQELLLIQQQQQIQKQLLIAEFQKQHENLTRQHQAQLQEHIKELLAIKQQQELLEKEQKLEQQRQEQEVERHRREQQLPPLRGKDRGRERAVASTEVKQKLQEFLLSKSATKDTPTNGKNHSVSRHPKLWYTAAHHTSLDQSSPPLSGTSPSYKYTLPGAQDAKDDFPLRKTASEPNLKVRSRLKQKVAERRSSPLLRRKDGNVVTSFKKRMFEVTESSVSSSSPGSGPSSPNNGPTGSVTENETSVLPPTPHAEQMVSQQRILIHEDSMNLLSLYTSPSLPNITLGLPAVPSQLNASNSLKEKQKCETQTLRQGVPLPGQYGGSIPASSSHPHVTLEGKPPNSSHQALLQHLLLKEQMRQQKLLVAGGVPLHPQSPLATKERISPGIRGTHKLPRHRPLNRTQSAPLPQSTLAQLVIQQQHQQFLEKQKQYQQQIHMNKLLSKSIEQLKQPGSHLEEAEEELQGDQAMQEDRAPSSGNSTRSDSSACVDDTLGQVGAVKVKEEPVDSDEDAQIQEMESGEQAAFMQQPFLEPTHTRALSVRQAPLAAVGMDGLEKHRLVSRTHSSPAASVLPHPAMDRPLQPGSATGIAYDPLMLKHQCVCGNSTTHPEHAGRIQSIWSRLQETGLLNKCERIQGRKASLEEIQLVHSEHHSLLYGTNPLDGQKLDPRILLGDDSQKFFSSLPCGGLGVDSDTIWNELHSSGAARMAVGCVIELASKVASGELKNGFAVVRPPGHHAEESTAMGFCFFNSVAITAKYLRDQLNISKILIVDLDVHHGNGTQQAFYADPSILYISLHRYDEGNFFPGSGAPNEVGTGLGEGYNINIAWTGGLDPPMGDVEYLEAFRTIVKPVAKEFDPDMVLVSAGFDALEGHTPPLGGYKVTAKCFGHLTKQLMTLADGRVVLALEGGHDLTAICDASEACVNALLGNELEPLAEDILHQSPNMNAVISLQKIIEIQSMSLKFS

By pKi is commonly meant the Ki on a negative log10 scale, so that one unit is a factor of ten. Read a low pKi as a high Ki. Broadly, the pIC50 is the negative decadic logarithm of the IC50, by convention in mol/L. Turning to `O=C(NO)c1ccc(CN(Cc2cccnc2)S(=O)(=O)c2cc(F)c(F)c(F)c2F)cc1`, the pKi in data set [1] is 9.15. Moreover, the pIC50 on Histone deacetylase 9 was 5.56. The viability at 0.25 µM with MV4-11 [2] was determined as 33.1%. Moreover, the viability at 0.5 µM with MV4-11 [3] worked out at 28.4%. For the same compound, the Activity in the data set with MV4-11 [4] came to 0.94%; in the data set on MV4-11 [5], 1.24%; in the data set with MV4-11 [6] it was 3.29%; in the data set on MV4-11 [7], 5.46%; in the data set with MV4-11 [8], 19.29%. Further, in [9], the remaining at 0.25 h worked out at 88%. Besides, the t1/2 amounted to 1.8 h in [10] and 1.7 h in data set [11].

As to `O=C(CCCCCCNC(=O)c1cnc(N(c2ccccc2)c2ccccc2Cl)nc1)NO` [CITARINOSTAT], the Activity is listed as 38.98% in the data set on MV4-11 [12] and 13.33% with MV4-11 [13].
